Experimental data from ChEMBL document CHEMBL1142928, “Substitution at the 8-position of 3''-deoxy-cyclic ADP-carbocyclic-ribose, a highly potent Ca2+-mobilizing agent, provides partial agonists” (Bioorg Med Chem, 2007).
Activity calls are given as the source filed them. No cut-off for these calls is given here.

Experiments:
Type in all cases: functional
Echinoidea [1] = assay: Calcium-mobilizing activity in Sea urchin egg homogenate
Outline: (§1)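 Homogenate of Hemicentrotus pulcherrimus sea urchin eggs. Ca2+ release was monitored fluorometrically with fura-2 as the F340/F380 ratio over a range of analogue concentrations. Each response was expressed as the percent change in ratio relative to the response to the maximal cADPcR concentration. EC50 values were taken from dose–response curves.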

Echinoidea [2] = assay: Calcium-mobilizing activity in Sea urchin egg homogenate relative to cADPcR; outline: as §1
Echinoidea [3] = assay: Inhibition of cADPcR-induced calcium release in Sea urchin egg homogenate
Outline: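 Hemicentrotus pulcherrimus egg homogenate was read by fura-2 fluorescence ratio (F340/F380). Homogenate was exposed to graded analogue concentrations, then challenged with the maximal concentration of cADPcR. IC50 values were derived from dose-dependent desensitization (cross-desensitization) of the cADPcR-induced Ca2+ release.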

EC50 (Echinoidea [1]) [nM]	IC50 (Echinoidea [3]) [nM]	SMILES	Activity (Echinoidea [2]) [%]	Activity (Echinoidea [1])
190	410	Nc1c2nc(Cl)n3c2nc[n+]1[C@@H]1C[C@H](COP(=O)([O-])OP(=O)(O)OC[C@H]2O[C@@H]3[C@H](O)[C@@H]2O)C[C@H]1O	21	
490	1100	[N-]=[N+]=Nc1nc2c(N)[n+]3cnc2n1[C@@H]1O[C@H](COP(=O)(O)OP(=O)([O-])OC[C@@H]2C[C@@H](O)[C@H]3C2)[C@@H](O)[C@H]1O	16	
17	44	Nc1nc2c(N)[n+]3cnc2n1[C@@H]1O[C@H](COP(=O)(O)OP(=O)([O-])OC[C@@H]2C[C@@H](O)[C@H]3C2)[C@@H](O)[C@H]1O	14	
	3000	Nc1c2nc(Cl)n3c2nc[n+]1[C@@H]1C[C@H](COP(=O)(O)OP(=O)([O-])OC[C@H]2O[C@@H]3[C@H](O)[C@@H]2O)[C@@H](O)[C@H]1O		
17		Nc1c2ncn3c2nc[n+]1[C@@H]1C[C@H](COP(=O)([O-])OP(=O)(O)OC[C@H]2O[C@@H]3[C@H](O)[C@@H]2O)C[C@H]1O	100	

Second part, the compound before the results:

SMILES	EC50 (Echinoidea [1]) [nM]	IC50 (Echinoidea [3]) [nM]	Activity (Echinoidea [2]) [%]	Activity (Echinoidea [1])
[N-]=[N+]=Nc1nc2c(N)[n+]3cnc2n1[C@@H]1O[C@H](COP(=O)(O)OP(=O)([O-])OC[C@H]2C[C@@H]3[C@H](O)[C@@H]2O)[C@@H](O)[C@H]1O		4200		
Nc1c2ncn3c2nc[n+]1[C@@H]1C[C@H](COP(=O)([O-])OP(=O)(O)OC[C@H]2O[C@@H]3[C@H](O)[C@@H]2O)[C@@H](O)[C@H]1O	79			
CCCNc1nc2c(N)[n+]3cnc2n1[C@@H]1O[C@H](COP(=O)(O)OP(=O)([O-])OC[C@@H]2C[C@@H](O)[C@H]3C2)[C@@H](O)[C@H]1O				inactive
Nc1nc2c(N)[n+]3cnc2n1[C@@H]1O[C@H](COP(=O)([O-])OP(=O)(O)OC[C@H]2C[C@@H]3[C@H](O)[C@@H]2O)[C@@H](O)[C@H]1O	89	96	33	
